Experimental data from ChEMBL document CHEMBL1671867, “Novel polymyxin derivatives carrying only three positive charges are effective antibacterial agents” (Antimicrob Agents Chemother, 2008).
pIC50: −log10 of the molar value. ≈ marks a conversion by molar mass, not a printed value. Blank lines part the entries; values can stand above or below the compound they belong to. Bridge positions count the residues as written; N and C are the ends. Square brackets hold non-standard residues; d marks the D form. Peptide text beside a SMILES is read from it. * marks the point of attachment. Decanoyl = CCCCCCCCCC(=O)*; Octanoyl = CCCCCCCC(=O)*; Dab = NCC[C@H](N)C(=O)O; Abu = CC[C@H](N)C(=O)O

How the values were obtained:
[1] = tested on: Escherichia coli; assay: Antibacterial activity against Escherichia coli ATCC […] by CLSI M7-A7 agar dilution method; format: functional
[2] = tested on: Escherichia coli; assay: Antibacterial activity against Escherichia coli IH3080 assessed as growth inhibition at 10 ug after 18 hrs by […] in presence of 1 ug/ml rifampin; format: functional
[3] = tested on: Escherichia coli; assay: Antibacterial activity against Escherichia coli IH3080 assessed as growth inhibition at 10 ug after 18 hrs by […]; format: functional
[4] = tested on: Candida albicans; assay: Antibacterial activity against Candida albicans ATCC 28366 by CLSI M7-A7 agar dilution method; format: functional
[5] = tested on: Staphylococcus aureus; assay: Antibacterial activity against Staphylococcus aureus ATCC 25923 by CLSI M7-A7 agar dilution method; format: functional
How it was run: (§1)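 Agar dilution on Mueller-Hinton agar with test substance at 0.25 to 32 μg/ml in twofold steps. Spots of about 10^4 CFU applied with a multipoint inoculator.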

[6] = tested on: Escherichia coli; assay: Antibacterial activity against Escherichia coli SC 9253 by CLSI M7-A7 agar dilution method; format: functional; how it was run: as §1
[7] = tested on: Escherichia coli; assay: Antibacterial activity against Escherichia coli SC 9252 by CLSI M7-A7 agar dilution method; format: functional
[8] = tested on: Pseudomonas aeruginosa; assay: Antibacterial activity against Pseudomonas aeruginosa ATCC 27853 by CLSI M7-A7 agar dilution method; format: functional; how it was run: as §1
[9] = tested on: Acinetobacter baumannii; assay: Antibacterial activity against Acinetobacter baumannii by CLSI M7-A7 agar dilution method; format: functional
[10] = tested on: Serratia marcescens; assay: Antibacterial activity against Serratia marcescens ATCC 8100 by CLSI M7-A7 agar dilution method; format: functional; how it was run: as §1
[11] = tested on: Acinetobacter baumannii; assay: Antibacterial activity against Acinetobacter baumannii ATCC 19606 by CLSI M7-A7 agar dilution method; format: functional
[12] = tested on: Citrobacter freundii; assay: Antibacterial activity against Citrobacter freundii ATCC 8090 by CLSI M7-A7 agar dilution method; format: functional
[13] = tested on: Enterobacter cloacae; assay: Antibacterial activity against Enterobacter cloacae by CLSI M7-A7 agar dilution method; format: functional
[14] = tested on: Enterobacter cloacae; assay: Antibacterial activity against Enterobacter cloacae CCUG52947 by CLSI M7-A7 agar dilution method; format: functional
[15] = tested on: Enterobacter cloacae; assay: Antibacterial activity against Enterobacter cloacae ATCC 23355 by CLSI M7-A7 agar dilution method; format: functional
[16] = tested on: Klebsiella oxytoca; assay: Antibacterial activity against Klebsiella oxytoca CCUG51683 by CLSI M7-A7 agar dilution method; format: functional; how it was run: as §1
[17] = tested on: Klebsiella oxytoca; assay: Antibacterial activity against Klebsiella oxytoca ATCC 13182 by CLSI M7-A7 agar dilution method; format: functional; how it was run: as §1
[18] = tested on: Klebsiella pneumoniae; assay: Antibacterial activity against Klebsiella pneumoniae by CLSI M7-A7 agar dilution method; format: functional; how it was run: as §1
[19] = tested on: Escherichia coli; assay: Antibacterial activity against Escherichia coli by CLSI M7-A7 agar dilution method; format: functional; how it was run: as §1
[20] = tested on: Klebsiella pneumoniae; assay: Antibacterial activity against Klebsiella pneumoniae CCUG45421 by CLSI M7-A7 agar dilution method; format: functional; how it was run: as §1
[21] = tested on: Escherichia coli; assay: Antibacterial activity against Escherichia coli IH3080 by CLSI M7-A7 agar dilution method; format: functional
[22] = Inhibition of [3H]gentamicin binding to brush border membrane of renal cortex
How it was run: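 Brush border membrane vesicles prepared from male albino rat renal cortex by Mg2+-EGTA precipitation. Incubated with 20 μM [3H]gentamicin in 10 mM HEPES pH 7.5 with 300 mM mannitol, with or without compound, 60 min at 4°C. Then filtered, washed, and bound radioactivity counted by scintillation. IC50 fitted with the Hill equation.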

MIC [1]: 2 µg/mL (≈ 1.81 µM) | MIC [4]: > 32 µg/mL | MIC [5]: > 32 µg/mL | MIC [6]: 16 µg/mL (≈ 14.5 µM) | MIC [7]: 8 µg/mL (≈ 7.24 µM) | MIC [8]: 4 µg/mL (≈ 3.62 µM) | MIC [9]: 2 µg/mL (≈ 1.81 µM) | MIC [10]: > 32 µg/mL | MIC [11]: 4 µg/mL (≈ 3.62 µM) | MIC [12]: 2 µg/mL (≈ 1.81 µM) | MIC [13]: 2 µg/mL (≈ 1.81 µM) | MIC [14]: 2 µg/mL (≈ 1.81 µM) | MIC [15]: 2 µg/mL (≈ 1.81 µM) | MIC [16]: 2 µg/mL (≈ 1.81 µM) | MIC [17]: 2 µg/mL (≈ 1.81 µM) | MIC [18]: 2 µg/mL (≈ 1.81 µM) | MIC [19]: 1 µg/mL (≈ 0.906 µM) | MIC [20]: 4 µg/mL (≈ 3.62 µM) | MIC [21]: 2 µg/mL (≈ 1.81 µM)
Compound: CCCCCCCCCC(=O)N[C@H](C(=O)N[C@H](CO)C(=O)N[C@H]1CCNC(=O)[C@H]([C@@H](C)O)NC(=O)[C@H](CCN)NC(=O)[C@H](CCN)NC(=O)[C@H](CC(C)C)NC(=O)[C@@H](Cc2ccccc2)NC(=O)[C@H](CCN)NC1=O)[C@@H](C)O (Decanoyl-T[dS][Dab][Dab][dF]L[Dab][Dab]T; lactam 3-C)
inhibition zone (IZ) [2]: 150 mm2 | inhibition zone (IZ) [3]: 130 mm2

Compound: CCCCCCCC(=O)N[C@@H](C)C(=O)N[C@H](C(=O)N[C@H](CO)C(=O)N[C@H]1CCNC(=O)[C@H]([C@@H](C)O)NC(=O)[C@H](CCN)NC(=O)[C@H](CCN)NC(=O)[C@H](CC(C)C)NC(=O)[C@H](Cc2ccccc2)NC(=O)[C@H](CCN)NC1=O)[C@@H](C)O
inhibition zone (IZ) [2]: 200 mm2 | inhibition zone (IZ) [3]: 160 mm2

Compound: CCCCCCCC(=O)N[C@H](C(=O)N[C@@H](CCN)C(=O)N[C@H]1CCNC(=O)[C@H]([C@@H](C)O)NC(=O)[C@H](CC)NC(=O)[C@H](CCN)NC(=O)[C@H](CC(C)C)NC(=O)[C@@H](Cc2ccccc2)NC(=O)[C@H](CCN)NC1=O)[C@@H](C)O (Octanoyl-T[Dab][Dab][Dab][dF]L[Dab][Abu]T; lactam 3-C)
inhibition zone (IZ) [2]: 170 mm2 | inhibition zone (IZ) [3]: 0 mm2

Compound: CCCCCCCC(=O)N[C@H](C(=O)N[C@@H](CC)C(=O)N[C@H]1CCNC(=O)[C@H]([C@@H](C)O)NC(=O)[C@H](CCN)NC(=O)[C@H](CC)NC(=O)[C@H](CC(C)C)NC(=O)[C@@H](Cc2ccccc2)NC(=O)[C@H](CCN)NC1=O)[C@@H](C)O (Octanoyl-T[Abu][Dab][Dab][dF]L[Abu][Dab]T; lactam 3-C)
inhibition zone (IZ) [2]: 10 mm2 | inhibition zone (IZ) [3]: 0 mm2

MIC [1]: > 32 µg/mL | MIC [4]: > 32 µg/mL | MIC [5]: > 32 µg/mL | MIC [6]: > 32 µg/mL | MIC [7]: > 32 µg/mL | MIC [8]: > 32 µg/mL | MIC [9]: > 32 µg/mL | MIC [10]: > 32 µg/mL | MIC [11]: > 32 µg/mL | MIC [12]: 16 µg/mL (≈ 14.9 µM) | MIC [13]: > 32 µg/mL | MIC [14]: > 32 µg/mL | MIC [15]: 32 µg/mL (≈ 29.8 µM) | MIC [16]: 32 µg/mL (≈ 29.8 µM) | MIC [17]: 32 µg/mL (≈ 29.8 µM) | MIC [18]: > 32 µg/mL | MIC [19]: > 16 µg/mL | MIC [20]: > 32 µg/mL | MIC [21]: > 32 µg/mL
Compound: CCCCCCCC(=O)N[C@H](C(=O)N[C@@H](CC)C(=O)N[C@H]1CCNC(=O)[C@H]([C@@H](C)O)NC(=O)[C@H](CCN)NC(=O)[C@H](CCN)NC(=O)[C@H](CC(C)C)NC(=O)[C@@H](Cc2ccccc2)NC(=O)[C@H](CCN)NC1=O)[C@@H](C)O (Octanoyl-T[Abu][Dab][Dab][dF]L[Dab][Dab]T; lactam 3-C)
inhibition zone (IZ) [2]: 194 mm2 | inhibition zone (IZ) [3]: 32 mm2

Compound: CCCCCCCC(=O)N[C@H](C(=O)N[C@H](C)C(=O)N[C@H]1CCNC(=O)[C@H]([C@@H](C)O)NC(=O)[C@H](CCN)NC(=O)[C@H](CCN)NC(=O)[C@H]([C@@H](C)O)NC(=O)[C@H](Cc2ccccc2)NC(=O)[C@H](CCN)NC1=O)[C@@H](C)O
inhibition zone (IZ) [2]: 230 mm2 | inhibition zone (IZ) [3]: 60 mm2

Compound: CCCCCCCC(=O)N[C@H](C(=O)N[C@@H](C(=O)N[C@H]1CCNC(=O)[C@H]([C@@H](C)O)NC(=O)[C@H](CCN)NC(=O)[C@H](CCN)NC(=O)[C@H]([C@@H](C)O)NC(=O)[C@H](Cc2ccccc2)NC(=O)[C@H](CCN)NC1=O)[C@@H](C)O)[C@@H](C)O
inhibition zone (IZ) [2]: 250 mm2 | inhibition zone (IZ) [3]: 200 mm2

pIC50 [22]: 4.41
Compound: POLYMYXIN B

Compound: CCCCCCCC(=O)N[C@H](C)C(=O)N[C@H](C)C(=O)N[C@H]1CCNC(=O)[C@H]([C@@H](C)O)NC(=O)[C@H](CCN)NC(=O)[C@H](CCN)NC(=O)[C@H](CC(C)C)NC(=O)[C@H](Cc2ccccc2)NC(=O)[C@H](CCN)NC1=O
inhibition zone (IZ) [2]: 200 mm2 | inhibition zone (IZ) [3]: 0 mm2

Compound: CCCCCCCC(=O)N[C@@H](CCN)C(=O)N[C@H](C(=O)N[C@@H](CCN)C(=O)N[C@H]1CCNC(=O)[C@H]([C@@H](C)O)NC(=O)[C@H](CCN)NC(=O)[C@H](CC)NC(=O)[C@H](CC(C)C)NC(=O)[C@@H](Cc2ccccc2)NC(=O)[C@H](CC)NC1=O)[C@@H](C)O (Octanoyl-[Dab]T[Dab][Dab][Abu][dF]L[Abu][Dab]T; lactam 4-C)
inhibition zone (IZ) [2]: 0 mm2 | inhibition zone (IZ) [3]: 0 mm2
